What was measured:
Type in all cases: ADME
[1] = Drug metabolism in Sprague-Dawley rat liver microsomes assessed as CYP450-mediated N-(2-aminoethyl)-2-(aminomethyl)-2-[(3,5-bis(trifluoromethyl)phenyl)methyl]-3-(4-hydroxy-3,5-bis(trifluoromethyl)phenyl)propanamide formation incubated up to 3 hrs in presence of NADPH regenerating system by RP-HPLC-MS analysis
Summary of the method: (§1)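 Substrate at 1 µL of 100 µM aqueous stock in 100 mM potassium phosphate, pH 7.4, with NADPH regenerating system. Pooled male Sprague–Dawley rat liver microsomes (20 mg/mL stock) added, then incubated at 37 °C. Sampled at 0–180 min and quenched with cold methanol containing propranolol internal standard. Analysed by RP-HPLC–HRMS in positive ESI mode. Metabolites confirmed by HCD MS2. Triplicate incubations.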

[2] = Drug metabolism in Sprague-Dawley rat liver microsomes assessed as CYP450-mediated 4-[2-(aminomethyl)-3-[3,5-bis(trifluoromethyl)phenyl]-2-(4,5-dihydrooxazol-3-ium-2-yl)propyl]-2,6-bis(trifluoromethyl)phenol formation incubated up to 3 hrs in presence of NADPH regenerating system by RP-HPLC-MS analysis; summary of the method: as §1
[3] = Drug metabolism in Sprague-Dawley rat liver microsomes assessed as CYP450-mediated 2-[[2-(aminomethyl)-3-(3,5-dibromophenyl)-2-[(3,5-dibromophenyl)methyl]propanoyl]amino]acetic acid formation incubated up to 3 hrs in presence of NADPH regenerating system by RP-HPLC-MS analysis; summary of the method: as §1
[4] = Drug metabolism in Sprague-Dawley rat liver microsomes assessed as CYP450-mediated N-(2-aminoethyl)-2-(aminomethyl)-2-[(4-fluoro-5,6-dihydroxy-5,6-dihydronaphthalen-1-yl)methyl]-3-(4-fluoro-1-naphthyl)propanamide formation incubated up to 3 hrs in presence of NADPH regenerating system by RP-HPLC-MS analysis; summary of the method: as §1

## NCCNC(=O)C(CN)(Cc1cc(C(F)(F)F)cc(C(F)(F)F)c1)Cc1cc(C(F)(F)F)cc(C(F)(F)F)c1
[1]
  Drug metabolism: Metabolite_Notdetected
[2]
  Drug metabolism: Metabolite_Notdetected

## NCCNC(=O)C(CN)(Cc1cc(Br)cc(Br)c1)Cc1cc(Br)cc(Br)c1
[3]
  Drug metabolism: Metabolite_Notdetected

## NCCNC(=O)C(CN)(Cc1ccc(F)c2ccccc12)Cc1ccc(F)c2ccccc12
[4]
  Drug metabolism: Metabolite_Detected

From ChEMBL document CHEMBL4311965, “Antimicrobial activity of amphipathic α,α-disubstituted β-amino amide derivatives against ESBL - CARBA producing multi-resistant bacteria; effect of halogenation, lipophilicity and cationic character” (Eur J Med Chem, 2019)
